The results in this text go back to PubChem BioAssay.

The nature of experiment [1]: inhibitors of TNFa-induced NFkB p65 translocation, primary screen, imaging, HUVEC, MLSMR starter and 10KST1 sets (AID 438;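 active = inhibition above 20% together with a positive visual image hit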;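 note: compound added about 3h40 before a 20 min TNFalpha stimulation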;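 for inhibition: signal is the nuclear over cytoplasmic p65 intensity ratio per well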). To be noted: HUVEC TNFa-induced p65 nuclear translocation; cell count: measured here: nuclei count (cytotoxicity indicator), at 2.08 µM; inhibition: at 2 µM, stronger effect = higher value, 0% TNFa-plus-vehicle, 100% no-TNFa wells.
A short description of experiment [2]: inhibitors of mutant huntingtin aggregation, primary screen, imaging, exon1htt(103Q)mCFP cells, high-content imaging (AID 483;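 active = visual image review flags a hit and inhibition of aggregation exceeds 20%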;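 note: compound exposure lasted 3 days before fixation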;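 for nuclei count: percent of the per-plate median nuclei count of sample wells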). The settings on record: exon1htt(103Q)mCFP cell line, aggregate imaging, at 2 µM; inhibition of aggregation: stronger effect = higher value; nuclei count: measured here: cell count, toxicity.
Experiment [3] can be described thus: inhibitors of E-selectin induction by TNFa, primary screen, imaging, HUVEC, immunofluorescence, MLSMR starter and 10KST1 sets (AID 487;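 active = visually confirmed hit in the image check and inhibition above 20%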;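 for inhibition: signal is fraction of cell area covered by stained E-selectin grains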;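 for nuclei count: 100% = median nuclei count of all wells on the same plate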). To be noted: HUVEC TNFalpha-induced E-selectin immunofluorescence imaging, at 2 µM; inhibition: stronger effect = higher value; nuclei count: measured here: cell number, toxicity.
In experiment [4] the target is Voltage-gated potassium channel subunit beta-2 (Rattus norvegicus) (UniProt P62483). In words: KvBeta enzyme negative modulators, primary screen, biochemical, NADPH fluorescence (AID 622).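 Note: slope of raw intensity against log time taken from 70 to 1610 s.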 To be noted: recombinant KvBeta, 4-cyanobenzaldehyde reduction, at 10 µM, stronger effect = higher value.
Voltage-gated potassium channel subunit beta-2 (Rattus norvegicus), sequence (P62483 whole entry, looked up): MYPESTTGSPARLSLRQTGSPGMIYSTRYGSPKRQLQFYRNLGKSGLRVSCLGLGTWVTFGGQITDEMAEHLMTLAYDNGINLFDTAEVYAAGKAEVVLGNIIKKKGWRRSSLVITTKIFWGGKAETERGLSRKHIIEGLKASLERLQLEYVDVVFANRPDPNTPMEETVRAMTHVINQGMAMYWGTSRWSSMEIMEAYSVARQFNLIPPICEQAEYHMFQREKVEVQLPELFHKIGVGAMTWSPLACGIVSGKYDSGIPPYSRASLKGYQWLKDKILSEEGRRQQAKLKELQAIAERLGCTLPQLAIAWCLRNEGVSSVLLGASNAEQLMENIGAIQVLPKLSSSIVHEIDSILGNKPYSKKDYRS
For experiment [5] the target is unchanged. Briefly: KvBeta positive modulators, primary screen, biochemical, NADPH fluorescence (AID 623;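 active = NADPH fluorescence slope more negative than the mean of all samples by about 3 SD, 99.7% confidence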;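 note: fluorescence intensity change per second fitted from 20 to 320 s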). To be noted: Recombinant KvBeta, NADPH fluorescence decrease slope, 10 min; at 10 µM; stronger effect = lower value.
Experiment [6] has as its target Muscarinic acetylcholine receptor M4 (Homo sapiens) (UniProt P08173). Briefly: compounds altering M4/GIRK thallium flux, either direction, primary screen, M4 allosteric agonist project, cell-based, HEK293 M4/GIRK, BTC-AM (AID 625;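 active = fluorescence slope after compound addition differing from the mean of all tested samples at 99.7% confidence, mostly higher but some lower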;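 note: thallium influx through GIRK channels coupled to M4 in HEK293 cells with BTC-AM dye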). To be noted: at 10 µM, actives lie on both sides. The gist of the method:
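Assay system: HEK293 cells with M4 receptor and GIRK channels / Controls: carbachol and DMSO controls / Schedule: 1 h dye loading, 2 min kinetic read / Technique: kinetic fluorescence with BTC-AM dye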

A short description of experiment [7]: inhibitors of Sendai virus-induced IRF3 signaling, primary screen, TLR/RLR signaling modifier project, cell-based, Sendai virus stimulus, luciferase, 10K MLSCN set (AID 602276;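 active = inhibition at or above 50% at 10 µM; inactive = inhibition below 50%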;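 note: firefly luciferase from ISG56 promoter only with Renilla not read in this screen; 0% = Sendai virus plus DMSO and 100% = medium plus DMSO without virus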). The settings on record: HEK293 RL24 IRF3 luciferase reporter, at 10 µM, stronger effect = higher value. A general note: In a reporter assay the amount or activity of a reporter protein is the signal.

The nature of experiment [8]: inhibitors of poly I:C-induced TLR3 signaling, primary screen, cell-based, poly I:C stimulus, luciferase, 10K MLSCN set (AID 602277;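 active = inhibition of the reporter signal at or above 50%; inactive = inhibition below 50%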). To be noted: HEK293-TLR3 RL24 IRF3 luciferase reporter, at 10 µM, stronger effect = higher value.

Calls of active or inactive are those of the source.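 Rule for the calls, unless noted: active = fluorescence slope higher than the sample average by over 3 SD (cut at about -0.22 in these data, passing the limit was not always enough); inactive = the rest.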

A word on the inhibition: it is the change of the read-out against control, counted positive when it falls.

Muscarinic acetylcholine receptor M4 (Homo sapiens), sequence (P08173 whole entry, looked up): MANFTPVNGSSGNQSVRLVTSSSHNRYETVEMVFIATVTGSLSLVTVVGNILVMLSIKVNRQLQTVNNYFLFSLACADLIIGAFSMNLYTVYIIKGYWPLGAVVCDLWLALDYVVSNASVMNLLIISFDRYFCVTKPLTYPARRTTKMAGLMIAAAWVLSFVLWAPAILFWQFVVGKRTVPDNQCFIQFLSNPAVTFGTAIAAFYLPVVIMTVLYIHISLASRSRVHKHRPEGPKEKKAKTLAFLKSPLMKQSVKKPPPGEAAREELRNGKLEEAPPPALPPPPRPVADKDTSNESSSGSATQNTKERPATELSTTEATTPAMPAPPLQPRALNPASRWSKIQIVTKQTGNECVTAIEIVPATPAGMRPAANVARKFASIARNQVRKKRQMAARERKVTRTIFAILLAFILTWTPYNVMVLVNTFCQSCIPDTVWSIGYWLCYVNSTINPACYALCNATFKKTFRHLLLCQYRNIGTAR

`COc1ccc(C2C(=O)N(C3CCCCC3)CC(=O)N2Cc2ccco2)cc1` (centres undefined): the cell count in experiment [1] turned out to be 632. Further, the inhibition in experiment [1] was -15% (inactive); in experiment [3], -26.6% (inactive); in experiment [7], 16.7% (inactive); in experiment [8], 22.1% (inactive). Also, in experiment [2], the inhibition of aggregation is -40.5% (inactive). For the same molecule, the nuclei count in experiment [2] amounted to 124%; in experiment [3], 101%. Further, the fluorescence slope is -0.526 (inactive) in experiment [4] and 0.00562 (inactive) in experiment [6]. Further, the NADPH fluorescence slope in experiment [5] is 1.7e-05 (inactive).
For the molecule `Cc1ccc(-n2nnnc2SCC(=O)N2CCc3ccccc3C2)cc1`, the cell count in experiment [1] was 526. Besides, the inhibition is -10.2% (inactive) in experiment [1], -28.6% (inactive) in experiment [3], 8.66% (inactive) in experiment [7] and 11% (inactive) in experiment [8]. Besides, the inhibition of aggregation in experiment [2] is -6.8% (inactive). In addition, the nuclei count turned out to be 104% in experiment [2] and 148% in experiment [3]. Further, the fluorescence slope in experiment [4] is -0.49 (inactive); in experiment [6], 0.00503 (inactive). Further, in experiment [5], the NADPH fluorescence slope is 8.4e-07 (inactive).
In the case of `COC(=O)c1cc(NC(=O)C2COc3ccccc3O2)cc(C(=O)OC)c1` (centres undefined), the cell count in experiment [1] worked out at 462. In addition, the inhibition was 6.8% (inactive) in experiment [1], -15.6% (inactive) in experiment [3], 11.6% (inactive) in experiment [7] and -7.02% (inactive) in experiment [8]. The inhibition of aggregation in experiment [2] was 16.1% (inactive). The nuclei count in experiment [2] is 101%; in experiment [3], 107%. The values for the fluorescence slope in experiment [4] and in experiment [6] were -0.517 (inactive) and 0.00524 (inactive), respectively. In experiment [5], the NADPH fluorescence slope was -3e-05 (inactive).
Take `CCOP(=O)(c1ccc(N(C)C)cc1)C(O)c1cc(OC)c(OC)c(OC)c1` (centres undefined): the cell count in experiment [1] worked out at 713. For the same molecule, the inhibition in experiment [1] is -0.6% (inactive); in experiment [3] it was 10.2% (inactive); in experiment [7], 4.26% (inactive); in experiment [8] it was 21% (inactive). Also, the inhibition of aggregation in experiment [2] was 0% (inactive). In addition, the figures for the nuclei count in experiment [2] and in experiment [3] were 113% and 103%, respectively. The fluorescence slope was -0.455 (inactive) in experiment [4] and 0.00563 (inactive) in experiment [6]. Besides, the NADPH fluorescence slope in experiment [5] is -4.5e-05 (inactive).
In the case of `O=C(Nc1ccccc1N1CCN(C(=O)c2ccc(Cl)cc2)CC1)c1cc2ccccc2o1`, in experiment [1], the cell count was 424. Also, the inhibition in experiment [1] is 0% (inactive); in experiment [3] it was -108% (inactive); in experiment [7], 1.02% (inactive); in experiment [8], 17% (inactive). Further, the inhibition of aggregation in experiment [2] is -5.5% (inactive). The nuclei count turned out to be 101% in experiment [2] and 104% in experiment [3]. The fluorescence slope in experiment [4] was -0.549 (inactive); in experiment [6], 0.00626 (inactive). Besides, the NADPH fluorescence slope in experiment [5] was -6.3e-06 (inactive).
In the case of `COc1cccc(Nc2c(F)c(F)c(F)c(F)c2C(=O)O)c1`, the cell count in experiment [1] is 246. Further, the inhibition is -4% (inactive) in experiment [1], -11.9% (inactive) in experiment [3], 10.2% (inactive) in experiment [7] and 11.4% (inactive) in experiment [8]. Also, the inhibition of aggregation in experiment [2] was 9.3% (inactive). The nuclei count was determined as 77.5% in experiment [2] and 96.6% in experiment [3]. Also, the fluorescence slope in experiment [4] is -0.587 (inactive); in experiment [6], 0.00658 (inactive). In addition, in experiment [5], the NADPH fluorescence slope is -3.3e-05 (inactive).
On to `O=C1C=C(NCc2ccco2)C2(CCCCC2)O1`, for which the cell count in experiment [1] was 495. The inhibition in experiment [1] is 7.6% (inactive); in experiment [3] it was -229% (inactive); in experiment [7], 17.4% (inactive); in experiment [8], 20.2% (inactive). Also, the inhibition of aggregation in experiment [2] is 0.6% (inactive). For the same molecule, the nuclei count in experiment [2] stood at 97.5%; in experiment [3] it was 125%. For the same molecule, the fluorescence slope is -0.569 (inactive) in experiment [4] and 0.00577 (inactive) in experiment [6]. Moreover, in experiment [5], the NADPH fluorescence slope was -5.7e-05 (inactive).
For `O=C(Cc1ccsc1-c1ccccc1)NO`, the cell count in experiment [1] is 483. For the same molecule, the inhibition is -1.2% (inactive) in experiment [1], 44.1% (inactive) in experiment [3], 17.8% (inactive) in experiment [7] and 11.3% (inactive) in experiment [8]. Moreover, the inhibition of aggregation in experiment [2] was 11.3% (inactive). Also, the nuclei count is 76% in experiment [2] and 57.7% in experiment [3]. The fluorescence slope in experiment [4] was -0.46 (inactive); in experiment [6], 0.00508 (inactive). Moreover, in experiment [5], the NADPH fluorescence slope was -3.2e-05 (inactive).
Regarding `CCn1cc(C(=O)NCCN(C)CCc2ccccc2)c(=O)c2cc(S(=O)(=O)N(C)C)ccc21`, the cell count in experiment [1] turned out to be 543. The inhibition in experiment [1] is -20.4% (inactive); in experiment [3], -10.5% (inactive); in experiment [7], 14% (inactive); in experiment [8], 18.4% (inactive). Besides, the inhibition of aggregation in experiment [2] is -8.6% (inactive). Also, the nuclei count in experiment [2] worked out at 118%; in experiment [3] it was 110%. The fluorescence slope was -0.494 (inactive) in experiment [4] and 0.00668 (inactive) in experiment [6]. The NADPH fluorescence slope in experiment [5] was 0.0002 (inactive).
On to `COc1ccc2c(=O)c3c(=O)n(Cc4ccco4)c(C(C)C)nc3oc2c1`, for which the cell count in experiment [1] turned out to be 436. Moreover, the inhibition in experiment [1] was -3.9% (inactive); in experiment [3] it was -15.2% (inactive); in experiment [7], 4.04% (inactive); in experiment [8] it was 9.95% (inactive). Besides, in experiment [2], the inhibition of aggregation was -10.1% (inactive). Also, the nuclei count in experiment [2] was 91.7%; in experiment [3] it was 107%. Moreover, the fluorescence slope in experiment [4] was -0.564 (inactive); in experiment [6], 0.00474 (inactive). The NADPH fluorescence slope in experiment [5] is -2.1e-05 (inactive).
On to `COC(=O)c1ccc(CSc2nc3ccccc3c(=O)n2Cc2ccco2)o1`, for which the cell count in experiment [1] came out at 414. Moreover, the inhibition in experiment [1] was 2.6% (inactive); in experiment [3], 1.8% (inactive); in experiment [7], 6.37% (inactive); in experiment [8], -5.19% (inactive). In experiment [2], the inhibition of aggregation is -12.9% (inactive). For the same molecule, the figures for the nuclei count in experiment [2] and in experiment [3] were 111% and 114%, respectively. Moreover, the fluorescence slope is -0.563 (inactive) in experiment [4] and 0.00748 (inactive) in experiment [6]. The NADPH fluorescence slope in experiment [5] is -1.4e-05 (inactive).
As to `O=C(NCCN1CCOCC1)C1CC(=O)N(c2ccc(F)c(Cl)c2)C1` (centres undefined), in experiment [1], the cell count is 353. The inhibition in experiment [1] was -4.7% (inactive); in experiment [3], -63.7% (inactive); in experiment [7], 10.9% (inactive); in experiment [8] it was 10.3% (inactive). Moreover, the inhibition of aggregation in experiment [2] was 21.8% (inactive). In addition, the figures for the nuclei count in experiment [2] and in experiment [3] were 76.2% and 120%, respectively. Besides, the figures for the fluorescence slope in experiment [4] and in experiment [6] were -0.554 (inactive) and 0.00645 (inactive), respectively. Moreover, in experiment [5], the NADPH fluorescence slope was -3.9e-05 (inactive).
On to `COCCN1C(=O)C(=O)/C(=C(/O)c2cccc(S(=O)(=O)N(C)C)c2)C12C(=O)N(C)c1ccccc12` (centres undefined), for which the cell count in experiment [1] is 584. Besides, the inhibition in experiment [1] was -22.3% (inactive); in experiment [3] it was -76.4% (inactive); in experiment [7], 8.34% (inactive); in experiment [8] it was 33.7% (inactive). The inhibition of aggregation in experiment [2] is 5.4% (inactive). Besides, the nuclei count was 115% in experiment [2] and 107% in experiment [3]. Also, the fluorescence slope in experiment [4] was -0.483 (inactive); in experiment [6] it was 0.00617 (inactive). In experiment [5], the NADPH fluorescence slope was -5e-05 (inactive).
Regarding `COc1ccc(NC(=O)Cn2nnc(-c3ccccc3N)n2)cc1OC`, the cell count in experiment [1] is 656. The inhibition was -6.1% (inactive) in experiment [1], -51.2% (inactive) in experiment [3], 17.6% (inactive) in experiment [7] and 14.6% (inactive) in experiment [8]. Moreover, in experiment [2], the inhibition of aggregation was 19.9% (inactive). In addition, the values for the nuclei count in experiment [2] and in experiment [3] were 100% and 121%, respectively. Further, the fluorescence slope was -0.595 (inactive) in experiment [4] and 0.00531 (inactive) in experiment [6]. Also, the NADPH fluorescence slope in experiment [5] was 1e-05 (inactive).
